# Thrombin inh – human alpha-thrombin inhibitors, primary screen, counter-screen for coagulation protease inhibitor project, biochemical, 1536-well, fluorogenic AMC substrate; Prothrombin (Homo sapiens), P00734; Boc-VPR-AMC fluorogenic substrate cleavage; inhibition, % at 5 µM; hit rate 0.26% among 220,000;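 active = inhibition at or above 40%; inactive = inhibition below 40%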;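 also: 0% = enzyme with no compound and 100% = wells without enzyme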
#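 System: human alpha-thrombin protein; Compound dosing: one concentration per compound, 5 µM, with 0.2% DMSO; Timing: reaction at room temperature; Technique: AMC fluorescence, 355/460 nm; Controls: enzyme without compound as high, wells lacking enzyme as low.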
# KLK5 inh – human KLK5 protease inhibitors, primary screen, biochemical, 1536-well; Kallikrein-5 (Homo sapiens), Q9Y337; recombinant hK5, fluorogenic AMC substrate cleavage; inhibition, % at 5 µM; hit rate 0.59% among 210,000;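 active = inhibition of 40% or more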;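 also: 0% = enzyme controls without compound and 100% = no-enzyme blanks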
# FXIa inh 1536 – human FXIa protease inhibitors, primary screen, biochemical, 1536-well. Coagulation factor XI (Homo sapiens), P03951. purified FXIa, Boc-Glu-Ala-Arg-AMC fluorogenic substrate. inhibition, % at 5 µM. hit rate 0.14% among 220,000. AID 798, 2007;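 active = inhibition of at least 40%; inactive = inhibition below 40%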;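 also: fluorescence of freed AMC excited at 355 nm; 0% = enzyme without compound and 100% = no enzyme blank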
# EP2 antag – human EP2 receptor antagonists, primary screen, TR-FRET cAMP, C6 glioma cells; AID 1422, 2008; inhibition, % at 25 µM; C6 glioma cells expressing human EP2; cells stimulated with saturating PGE2; hit rate 0.52% among 260,000;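 active = percent inhibition above 40 after rounding to a whole number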;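 also: rat C6 glioma host cells with rolipram phosphodiesterase inhibitor present; the protocol text gives 20 µM as final concentration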
# EP2 mod – EP2 receptor modulators, cAMP readout, primary screen, cell-based, HTRF cAMP, PGE2 stimulation; Prostaglandin E2 receptor EP2 subtype (Homo sapiens), P43116; EP2-expressing cells, cAMP HTRF FRET, PGE2 co-stimulation; induction, % at 25 µM; hit rate 0.83% among 260,000; AID 940, 2007;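 active = compounds whose cAMP rise, as percent of the full-agonist control response, exceeds 60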;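 also: rat C6 glioma line stably carrying human EP2 under a CMV promoter; the protocol text gives 20 µM as final concentration; 100% = response of wells given 1 µM PGE2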
# FXIIa inh 1536 – human FXIIa protease inhibitors, primary screen, biochemical, 1536-well. purified FXIIa, Boc-QGR-AMC fluorogenic substrate, 2 h. hit rate 0.3% among 220,000. inhibition, % at 5 µM; in the data active = inhibition above about 40%;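 also: 0% = enzyme with no compound and 100% = blank without enzyme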
# Target sequence (P00748 20-372 limits assumed): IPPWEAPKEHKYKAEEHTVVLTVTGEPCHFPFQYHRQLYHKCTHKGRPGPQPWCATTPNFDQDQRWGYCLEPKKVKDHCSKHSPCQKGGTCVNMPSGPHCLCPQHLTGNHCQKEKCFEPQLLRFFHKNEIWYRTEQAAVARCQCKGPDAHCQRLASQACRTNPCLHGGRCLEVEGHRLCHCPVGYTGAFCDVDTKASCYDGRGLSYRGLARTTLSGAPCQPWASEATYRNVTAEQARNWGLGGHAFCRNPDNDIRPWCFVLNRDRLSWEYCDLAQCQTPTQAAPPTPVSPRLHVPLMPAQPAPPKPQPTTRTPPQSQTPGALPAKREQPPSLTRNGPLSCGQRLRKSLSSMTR
# Target sequence (P00748 373-615 limits assumed): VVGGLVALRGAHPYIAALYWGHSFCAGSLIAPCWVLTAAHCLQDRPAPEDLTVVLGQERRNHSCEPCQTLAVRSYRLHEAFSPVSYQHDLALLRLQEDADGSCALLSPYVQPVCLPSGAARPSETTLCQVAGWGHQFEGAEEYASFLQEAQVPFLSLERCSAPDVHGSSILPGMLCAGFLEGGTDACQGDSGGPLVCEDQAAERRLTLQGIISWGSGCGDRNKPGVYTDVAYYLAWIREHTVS
# An asterisk follows results filed as active; · = no result shown; ! = not confirmed by another sample. The list is not random: actives were taken first. Their share in the collection is about 2.1%.
SMILES,Thrombin inh,KLK5 inh,FXIa inh 1536,EP2 antag,EP2 mod,FXIIa inh 1536
O=C1/C(=C\c2ccc(Cl)cc2)N2CCC1CC2,·,·,·,17,-110,·
COc1ccc(OCC(=O)N2CCN(Cc3ccc(SC)cc3)CC2)cc1,49*,1,-2,15,-54,4
CCOC(=O)C(C)Oc1cc(C)cc2oc(=O)c3c(c12)CCCC3 (stereo unspecified),3,1,3,3,57,17
C[As+](C)(c1ccc(Br)c([N+](=O)[O-])c1)c1ccc(Br)c([N+](=O)[O-])c1.O=[N+]([O-])O,·,·,·,44*,20,·
Cc1ccc(S(=O)(=O)N[C@@H](CCCCN)C(=O)CCl)cc1,·,·,·,17,66*,·
CCCSc1ncc(CN2C3CCC2CC(O)(c2nccn2C)C3)cn1 (stereo unspecified),·,·,·,2,5,·
NCC(=O)c1ccccc1,·,·,·,10,26,·
CN(C)C(=O)Oc1cccc(-c2cn3cc(Cl)ccc3n2)c1,-7,-15,-1,6,-47,2
O=C(NCc1ccccn1)c1ccccc1Cl,11,61*,4,1,25,14
C[C@]12CC[C@H](O)CC1=CC[C@@H]1[C@@H]2CC[C@]2(C)C(=O)CC[C@@H]12,·,·,·,12,14,·
CCN(CCN(C)C)C(=O)Cc1c(C)[nH]c2ccc(Cl)cc12,·,·,·,2,-51,·
CN(C)c1ccc(/C=C/C=C/c2sc3ccccc3[n+]2C)cc1,-2,0,-5,46*,-77,12
CCSC1=NN1c1nc(N)nc(C)c1CC,·,·,·,8,2,·
O=C1NC(=O)N(Cc2ccccc2)C(=O)/C1=C/C=C/c1ccco1,2,0,4,106*,-56,7
O=[As](O)(O)c1ccc(N=Nc2ccc(O)cc2)cc1,-1,-2,8,2,-21,11
C[CH2][Hg][S]c1ccccc1C(=O)O,·,·,·,115*,-38,·
CC(=O)O/C(=C1\C[C@@H]2[C@H]3CC=C4C[C@@H](OC(C)=O)CC[C@]4(C)[C@@H]3CC[C@@]2(C)C1=O)C(F)(F)F,·,·,·,47*,39,·
O=C1NC(=S)NC(=O)C1=Cc1cccn1-c1ccc(O)cc1,-6,3,0,112*,-113,6
CCC1(OC(=O)CN)C(=O)OCc2c1cc1n(c2=O)Cc2cc3ccccc3nc2-1 (stereo unspecified),-2,-29,-32,9,2,-58
C/C=C(/C)C(=O)O[C@H]1CC[C@@]2(C)[C@@H]3CC[C@H]4[C@]5(O)C[C@H](O)[C@@]6(O)[C@@H](CN7C[C@@H](C)CC[C@H]7[C@@]6(C)O)[C@]5(O)C[C@@]42O[C@]13O,·,·,·,6,3,·
CC(=O)N1CN2CN(C(C)=O)CC(C(=O)c3ccccc3)(C2)C1,17,48*,8,15,9,19
COc1cc2c(cc1OC)[C@@]13CCN4C=C5CCO[C@H]6CC(=O)N2[C@H]1[C@H]6[C@H]5C[C@H]43,·,·,·,53*,-9,·
O=C(Nc1ccc([As](=O)(O)O)cc1)Nc1cccc(Cl)c1Cl,·,·,·,58*,2,·
c1cc2c(c(NC3=NCCN3)c1)CCCC2,·,·,·,43*,-12,·
CC(C)[C@H]1CN(Cc2ccccc2F)CCN1C(=O)Cc1n[nH]c(=O)c2ccccc12,·,·,·,·,-24,·
SMILES,Thrombin inh,KLK5 inh,FXIa inh 1536,EP2 antag,EP2 mod,FXIIa inh 1536
O=C(c1cccn2c(=O)c3cc(Br)ccc3nc12)N1CCC2(CC1)OCCO2,20,38,55*,9,-5,1
CCC(CC)N1CCN(Cc2ccc(OC)cc2)CC1,·,·,·,5,-78,·
Cn1cccc1/C=C1\C(=O)NC(=O)N(Cc2ccccc2Cl)C1=O,10,18,48*,10,-72,32
Cn1cccc1/C=C1\C(=O)NC(=O)N(CCC2=CCCCC2)C1=O,-1,8,8,4,6,6
COc1ccc(C(=O)O[C@@H]2CC[C@@]3(C)[C@@H]4CC[C@@H]5[C@@]6(O)C[C@@H](O)[C@@]7(O)[C@@H](CN8C[C@H](C)CC[C@H]8[C@]7(C)O)[C@]6(O)C[C@@]53O[C@@]42O)cc1OC,·,·,·,45*,4,·
O=S(=O)(O)/C(=C\c1ccccc1)c1ccccc1 (tested in a mixture with another compound),·,·,·,46*,26,·
C=CCn1cc(CN2C3CCC2CC(O)(c2cccc(F)c2)C3)c(C)n1 (stereo unspecified),·,·,·,6,-69,·
CC(C)c1ccc(N2C(=O)NC(=O)/C(=C\C=C\c3ccco3)C2=O)cc1,4,-1,-2,100*,-76,11
COC(=O)C(O)(c1c[nH]c2ccccc12)C(F)(F)F (stereo unspecified),1,-15,5,5,-10,22
CCCCCCCCCCCCCCCC[n+]1ccccc1,·,·,·,69*,-44,·
O=c1[nH]c(CN2CCN3CCCCC3C2)nc2ccccc12 (stereo unspecified),·,·,·,13,-4,·
CC(C)OP(=O)(OC(C)C)C(O)c1ccccc1F (stereo unspecified),5,-9,1,50*,2,3
CCOP(=O)(OCC)C(NC(=O)c1ccccc1Cl)=C(Cl)Cl,-2,-2,-9,12,18,3
Nc1ccc(NC2=NCCCS2)cc1,·,·,·,5,-7,·
CCn1ncc(CN(CCc2ccccc2)Cc2cccs2)c1C,·,·,·,2,44,·
CCc1cccc2c(CC(=O)N(CCN(C)C)C3CCN(C)CC3)c(C)[nH]c12,·,·,·,6,-49,·
Cn1nc(CC(=O)N2CCCCC2CN2CCCCC2)c2ccccc2c1=O (stereo unspecified),·,·,·,3,0,·
Nc1nc(=S)c2ncn(C3OC(CO)C(O)C3O)c2[nH]1 (stereo unspecified),2,0,2,14,0,12
Cc1ncc(CN2CCCC(C(=O)c3ccc(C(C)(C)C)cc3)C2)s1 (stereo unspecified),3,35,29,3,-21,63*
CCOC(=O)c1ccc2[nH]c(-c3ccc(S(=O)(=O)F)cc3)cc(=O)c2c1,5,-11,6,51*!,-13,3
CN(C)C(=O)Oc1ccc(-c2cn3cc(Cl)ccc3n2)cc1,27,44*,4,6,-33,10
COc1cccc(CN2CCN(C(=O)Cc3cc(OC)ccc3OC)[C@@H](C)C2)c1,·,·,·,·,-12,·
O.O.[NH-]C1(C(=O)O)CCCC1.[NH-]C1(C(=O)O)CCCC1.[Ni+2],·,·,·,47*,26,·
C=CCOc1c(CN2C3CCC2CC(O)(c2cccc(F)c2)C3)cccc1OC (stereo unspecified),·,·,·,3,-51,·

# Screening data (PubChem)
